In brackets after ≈: the same amount, converted by molar mass.
Columns and labels:
[1] = Oral bioavailability in Rhesus monkey; type: ADME, organism-based, Macaca mulatta; conditions: in vivo
In short: (§1)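 Rhesus monkeys, adult males, six animals per compound, each given drug orally and iv; fasted overnight. Single 30 mg/kg solution doses, by nasogastric tube (in water) or saphenous vein (in isotonic lactated Ringer). Plasma sampled at intervals, frozen at -70 °C, antibacterial activity by microbiological assay. AUC in μg min/mL; oral bioavailability from oral vs iv AUC.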

[2] = Mean plasma levels in rats at a time 5 min after iv administration of 100 mg/kg of probenecid 5 min prior to test compound; type: ADME, organism-based; design: dose 100 mg/kg, route intravenous; conditions: rat, read-out: Plasma levels
In short: (§2)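 Rats, jugular vein cannulated (two per group), test compound iv 20 mg/kg; probenecid 100 mg/kg iv 5 min before in treated groups. Heparinized plasma sampled at 5, 20, 40 min and 1, 2, 3 h, assayed microbiologically (B. subtilis agar well). AUC 0-3 h in μg min/mL; half-life in min.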

[3] = Mean plasma levels in rats 40 min after iv administration of 100 mg/kg of probenecid 5 min prior to test compound; type: ADME, organism-based; design: dose 100 mg/kg, route intravenous; conditions: rat, read-out: Plasma levels; in short: as §2
[4] = system: Escherichia coli; assay: Minimum inhibitory concentration against EC14 strain Escherichia coli; type: functional
[5] = Area under plasma concentration vs time curve observed in rats for 0-3 h; type: ADME; design: time < 3 hr; conditions: rat; in short: as §2
[6] = Mean plasma levels in rats 20 min after iv administration of 100 mg/kg of probenecid 5 min prior to test compound; type: ADME, organism-based; design: dose 100 mg/kg, route intravenous; conditions: rat, read-out: Plasma levels; in short: as §2
[7] = system: Staphylococcus epidermidis; assay: Minimum inhibitory concentration against 222 strain of Staphylococcus epidermidis; type: functional
[8] = system: Staphylococcus aureus; assay: Minimum inhibitory concentration against S13E strain of Staphylococcus aureus; type: functional
[9] = Percent of urinary recovery in rats after, oral administration of single 20 mg/kg dose in solution (N,range); type: ADME, organism-based; design: dose 20 mg/kg, route oral; conditions: rat, urine, read-out: Recovery
In short: (§3)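 Male Wistar rats (200-300 g), jugular-cannulated, upper GI emptied by light cycle; 20 mg/kg in saline (6 mg/mL) sc or orally. Urine collected in wire-bottom cages, assayed by B. subtilis agar well method. Mean ± SD recovery with N and range; bioavailability = oral over mean sc recovery.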

[10] = Mean plasma levels in rats 1 hr after iv administration of 100 mg/kg of probenecid 5 min prior to test compound; type: ADME, organism-based; design: dose 100 mg/kg, route intravenous; conditions: rat, read-out: Plasma levels; in short: as §2
[11] = system: Salmonella; assay: Minimum inhibitory concentration against X514 strain of Salmonella; type: functional
[12] = Mean plasma levels in rats 2 hr after iv administration of 100 mg/kg of probenecid 5 min prior to test compound; type: ADME, organism-based; design: dose 100 mg/kg, route intravenous; conditions: rat, read-out: Plasma levels; in short: as §2
[13] = system: Streptococcus pneumoniae; assay: Minimum inhibitory concentration against park strain of Streptococcus pneumoniae
[14] = Area under plasma concentration vs time curve observed in Rhesus monkeys after oral administration of single 30 mg/kg dose; type: ADME, organism-based, Macaca mulatta; design: dose 30 mg/kg, route oral; conditions: rhesus monkey; in short: as §1
[15] = system: Klebsiella aerogenes; assay: Minimum inhibitory concentration against EB17 strain of Enterobacter aerogenes; type: functional
[16] = Area under plasma concentration vs time curve observed in Rhesus monkeys after, iv administration of single 30 mg/kg dose; type: ADME, organism-based, Macaca mulatta; design: dose 30 mg/kg, route intravenous; conditions: rhesus monkey; in short: as §1
[17] = Mean plasma levels in rats 3h after intravenous administration of 20 mg/kg of compound; type: ADME, organism-based; design: dose 20 mg/kg, route intravenous; conditions: rat, read-out: Plasma levels; in short: as §2
[18] = system: Klebsiella pneumoniae; assay: Minimum inhibitory concentration against X68 strain of Klebsiella pneumoniae; type: functional
[19] = system: Canis familiaris; assay: Area under plasma concentration vs time curve observed in female mongrel dogs after, iv administration of single 15 mg/kg dose; type: ADME, organism-based, Canis lupus familiaris; design: dose 15 mg/kg, route intravenous; conditions: dog, in vivo
In short: (§4)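 Six female mongrel dogs (14-23 kg) fasted overnight, bladder catheterized; single 15 mg/kg solution doses by stomach tube (in water, total 500 mL) or cephalic vein (saline or pH 6.0 NaCl/phosphate/acetate buffer). Plasma sampled at intervals; activity by disk-plate agar diffusion against E. coli MB 3804, standards in dog serum or buffer. AUC μg min/mL, mean ± SEM; BA from iv vs po AUC and urinary recovery.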

[20] = Half-life of the compound; type: ADME; in short: as §2
[21] = Percent of urinary recovery in rats after, sc administration of single 20 mg/kg dose in solution (N,range); type: ADME, organism-based; design: dose 20 mg/kg, route subcutaneous; conditions: rat, urine, read-out: Recovery; in short: as §3
[22] = system: Haemophilus influenzae; assay: Minimum inhibitory concentration against sens CL strain of Haemophilus influenzae; type: functional
[23] = Compound was tested for percent of oral bioavailability in mice; 56-74; type: ADME, organism-based; conditions: mouse, in vivo, read-out: Bioavailabiility
In short: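 Male Cox mice given water and liquid diet overnight; 20 mg/kg in saline (2 mg/mL) sc or orally; urine from collection cages plus bladder contents over 2 h; activity by agar well assay with Bacillus subtilis ATCC 6633. Bioavailability from percent dose excreted in urine after oral vs parenteral dosing.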

[24] = system: Haemophilus influenzae; assay: Minimum inhibitory concentration against res 76 strain of Haemophilus influenzae; type: functional
[25] = Dose in urine (24-h urine excretion) in female mongrel dogs after iv administration of single 15 mg/kg dose; type: ADME, organism-based, Canis lupus familiaris; design: dose 15 mg/kg, route intravenous; conditions: dog
In short: (§5)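 Female mongrel dogs (n=6), bladder catheter; urine collected at intervals after single 15 mg/kg iv or oral solution dose, frozen; antibiotic activity by disk-plate agar diffusion against E. coli MB 3804 with standards in pH 6.0 buffer; percent of dose recovered in urine.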

[26] = system: Canis familiaris; assay: Area under plasma concentration vs time curve observed in female mongrel dogs after, oral administration of single 15 mg/kg dose; type: ADME, organism-based, Canis lupus familiaris; design: dose 15 mg/kg, route oral; conditions: dog, in vivo; in short: as §4
[27] = system: Streptococcus pyogenes; assay: Minimum inhibitory concentration against C203 strain of Streptococcus pyogenes
[28] = system: Streptococcus pneumoniae; assay: Minimum inhibitory concentration against Park strain of Streptococcus pneumoniae
[29] = system: Streptococcus pyogenes; assay: Minimum inhibitory concentration against Streptococcus pyogenes C203; type: functional
[30] = system: Staphylococcus aureus; assay: Minimum inhibitory concentration against 3055 strain of Staphylococcus aureus
[31] = system: Staphylococcus aureus; assay: Minimum inhibitory concentration against V41 strain of Staphylococcus aureus; type: functional
[32] = system: Staphylococcus epidermidis; assay: Minimum inhibitory concentration against Epil strain of Staphylococcus epidermidis; type: functional
[33] = Dose in urine (24-h urine excretion) in female mongrel dogs after oral administration of single 15 mg/kg dose; type: ADME, organism-based, Canis lupus familiaris; design: dose 15 mg/kg, route oral; conditions: dog; in short: as §5
[34] = Bioavailability in rat; type: ADME, organism-based; conditions: in vivo; in short: as §3
[35] = Oral bioavailability in dog (female mongrel); type: ADME, organism-based, Canis lupus familiaris; conditions: in vivo; in short: as §4
[36] = system: Staphylococcus aureus; assay: Minimum inhibitory concentration against X1.1 strain of Staphylococcus aureus; type: functional
[37] = Minimum inhibitory concentration against N9 strain of Shigella sonnei; type: functional

SMILES: O=C(COc1ccccc1)N[C@@H]1C(=O)N2C(C(=O)O)=C(Cl)CS[C@H]12
- bioavailability [1]: 13.1%
- concentration at 5 min [2]: 66000 ng/mL
- concentration at 40 min [3]: 25200 ng/mL
- MIC [4]: 64 µg/mL (≈ 174 µM)
- AUC at 3 h [5]: 51400 ng·h/mL
- concentration at 20 min [6]: 39100 ng/mL
- MIC [7]: 0.25 µg/mL (≈ 0.678 µM)
- MIC [8]: 16 µg/mL (≈ 43.4 µM)
- dose excreted [9]: 10.1%
- concentration at 1 h [10]: 18400 ng/mL
- MIC [11]: > 128 µg/mL
- concentration at 2 h [12]: 4600 ng/mL
- MIC [13]: 0.06 µg/mL (≈ 0.163 µM)
- AUC [14]: 5000 ng·h/mL
- MIC [15]: > 128 µg/mL
- AUC [16]: 38000 ng·h/mL
- concentration at 3 h [17]: 500 ng/mL
- MIC [18]: 128 µg/mL (≈ 347 µM)
- AUC [19]: 57500 ng·h/mL
- half-life [20]: 30 min
- dose excreted [21]: 43.8%
- MIC [22]: 1 µg/mL (≈ 2.71 µM)
- bioavailability [23]: 56%
- MIC [24]: 2 µg/mL (≈ 5.42 µM)
- dose excreted [25]: 48%
- AUC [26]: 16700 ng·h/mL
- MIC [27]: 0.06 µg/mL (≈ 0.163 µM)
- MIC [28]: 0.125 µg/mL (≈ 0.339 µM)
- MIC [29]: 0.125 µg/mL (≈ 0.339 µM)
- MIC [30]: 0.25 µg/mL (≈ 0.678 µM)
- MIC [31]: 8 µg/mL (≈ 21.7 µM)
- MIC [32]: 4 µg/mL (≈ 10.8 µM)
- dose excreted [33]: 18%
- bioavailability [34]: 23.1%
- bioavailability [35]: 30%
- MIC [36]: 0.25 µg/mL (≈ 0.678 µM)
- MIC [37]: > 128 µg/mL

Source: ChEMBL document CHEMBL1123985, “Oral absorption of cephalosporin antibiotics. 1. Synthesis, biological properties, and oral bioavailability of 7-(arylacetamido)-3-chloro cephalosporins in animals” (J Med Chem, 1988)
